High-throughput results deposited in PubChem BioAssay by several laboratories.
The list is not random: actives were taken first. Their share in the collection is about 12%.
Diaph inh CS: diaphorase inhibitors and chemical oxidizers, primary screen, counter-screen for diaphorase-coupled primary assays, biochemical, uHTS, resorufin fluorescence; AID 1217, 2008; actives 0.69% (n = 190,000); diaphorase resazurin-to-resorufin fluorescence, NADH, 16 min; bacterial (C. kluyveri) enzyme, not human; inhibition, % at 20 µM;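 active = primary screen inhibition at 20 µM above a set limit, cut at about 50% in these data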
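Test system: Clostridium kluyveri diaphorase enzyme / Quantity: diaphorase at 0.14 U/mL in enzyme working solution / Incubation: 16-min room-temperature incubation before reading / Benchmarks: NADH-free wells as positive control, DMSO-only neutral wells / Signal: resorufin fluorescence 544/590 nm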
KCC2 mod: KCC2 cotransporter modulators, thallium flux, primary screen, cell-based, HEK293 KCC2, FluoZin-2 fluorescence, MLSMR; B-score of Tl+ flux slope (higher = more flux/activation; lower = inhibition) at 10 µM; actives 2.2% (n = 190,000); Solute carrier family 12 member 5 (Homo sapiens), Q9H2X9; KCC2 cells, thallium flux FluoZin-2 fluorescence;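 active = thallium flux slope and its plate-corrected score both differing from the plate sample mean at a set confidence after two filtering rounds, in either direction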;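 note: slope of fluorescence scaled to starting intensity during 10 to 20 s after thallium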
L major viab: Leishmania major promastigote growth inhibition, primary screen; Leishmania major promastigotes, resazurin fluorescence viability; inhibition, % at 10 µM; actives 9% (n = 200,000); AID 1063, 2008; in the data active = inhibition above about 50%;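 note: promastigotes grown with compound for 44 hours at 28 °C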
Diaph act CS: compounds boosting diaphorase resazurin reduction – biochemical, uHTS, resorufin fluorescence, counter-screen for diaphorase-coupled primary assays, primary screen; Diaphorase/resazurin coupled assay, 16 min; active compounds read high; 1 = vehicle wells, 0 = NADH-free wells; activation factor at 20 µM; actives 0.005% (n = 190,000); AID 1229, 2008;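 active = diaphorase activity raised at least twofold by the compound at 20 µM; inactive = activation factor below 2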
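Material: purified diaphorase enzyme from Clostridium kluyveri; Also added: 0.114 mM NADH and 0.1 mM resazurin, final amounts; Doses: single compound dose of 20 µM, 1% DMSO final; Times: 16 min enzyme reaction, ambient temperature; Detection: resorufin fluorescence, excitation 544 nm, emission 590 nm; Measure: increased resorufin signal from activators or reducing compounds.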
ROMK primary: ROMK potassium channel modulators, primary screen, cell-based, thallium flux, MLSMR library | actives 2% (n = 130,000) | B-score at 10 µM | AID 1918, 2009 | Tet-inducible ROMK, thallium flux fluorescence; actives lie on both sides | ATP-sensitive inward rectifier potassium channel 1 (Homo sapiens), P48048;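 active = signal ratio slope over the read window, or its plate-corrected B-score, at least 3 SD from the plate mean, either direction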;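 note: B-score of the F/F0 ratio slope over 7 to 12 s after thallium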
WT yeast gro inh: growth inhibition of WT strain, primary screen, mitochondrial fusion inhibitor project, WT and mutant strains, chemical genetic; actives 2.1% (n = 190,000); inhibition, % at 10 µM; mitochondrial fusion phenotypic screen; in the data active = inhibition above about 58%; tested in S. cerevisiae
Of the large screens only hits and unclear results are named; the others gave an inactive call.

COc1cc(-c2ncc3ccccn23)cc(OC)c1OC	none
O=C(NC1CCCC1)C(c1ccc(F)cc1)N(Cc1ccccc1Cl)C(=O)CCl (stereo not drawn)	L major viab 98
Cc1cc(C)nc(Sc2ccc([N+](=O)[O-])cc2[N+](=O)[O-])n1	L major viab 87
S=C(Nc1ccccn1)NC1CCCC1	none
CC1C(c2ccccc2)N(C)C(c2ccccc2)CC1(O)c1ccccc1 (stereo not drawn)	L major viab 98, WT yeast gro inh 58 (no result: KCC2 mod)
CNc1ncnc2sc(-c3ccccc3)cc12	none
COC(=O)Cc1ccc(NC(=S)NCCSc2ccc(C)cc2)cc1	WT yeast gro inh 68.1
CN(C)CCCCOc1ccc(Br)cc1Cl	L major viab 96
CC(C)Cn1c(N)c(-c2nc(C(C)C)c(C(=O)c3ccccc3F)s2)c(=O)n(C)c1=O	none
CCOC(=O)C1=C(C)NC(C)=C(C(=O)OCC)C1C(=O)OCC(=O)NC(C)C	none
COc1ccc(-c2[nH]ncc2CN2CCC(C(=O)c3ccc(F)cc3)CC2)cc1	none (no result: Diaph inh CS, L major viab, Diaph act CS, ROMK primary, WT yeast gro inh)
CCOC(=O)/C(=N/Nc1ccc(Cl)cc1)S(=O)(=O)c1ccc(Cl)cc1	none (no result: ROMK primary)
CC(C)C(c1nnnn1Cc1cccs1)N1CCN(C(=O)c2ccco2)CC1 (stereo not drawn)	none (no result: Diaph inh CS, Diaph act CS)
CCOC(=O)c1ccc(NC(=O)C2CCCN(S(=O)(=O)c3ccc(F)cc3)C2)cc1 (stereo not drawn)	L major viab 59.1
Brc1ccccc1-c1nnc(CSc2nncn2-c2ccccc2)o1	L major viab 98 (no result: ROMK primary)
CCC(C)c1ccc(NC(=S)Nc2ccc(OC)c(OC)c2)cc1 (stereo not drawn)	WT yeast gro inh 72 (no result: ROMK primary)
NC(C(=O)O)C(c1ccccc1)C(F)F (stereo not drawn)	none (no result: Diaph inh CS, L major viab, Diaph act CS, ROMK primary, WT yeast gro inh)
Fc1cccc2sc(Nc3nnc(-c4ccccc4)o3)nc12	L major viab 83, ROMK primary 7 (no result: KCC2 mod)
O=C(Nc1ccccc1)C1=C[C@@H](c2ccc(Br)cc2)C[C@@H](OCc2ccc(CO)cc2)O1	L major viab 56 (no result: ROMK primary)
O=C(CSc1cccc[n+]1[O-])Nc1ccc(C(F)(F)F)cc1[N+](=O)[O-]	none
COCCCNCCOCCOc1ccc(C)cc1Br	L major viab 90
CC(C)c1ccc(NC(=O)N2CCCC2C(=O)Nc2ccc(-n3cnnn3)cc2)cc1 (stereo not drawn)	L major viab 66
Cc1cccc(C(=O)NC(=S)Nc2ccc(S(=O)(=O)N3CCCCC3)cc2)c1	L major viab 100
CC(C)CN(C)Cc1c(C(=O)N2CCc3ccccc3C2)nc2ccc(Cl)cn12	none
N/C(COc1cccc(Cl)c1)=N\NS(=O)(=O)c1ccccc1	none (no result: KCC2 mod, ROMK primary)
O=C(Nc1ccc(N2CCN(C(=O)c3cccs3)CC2)c(Cl)c1)c1ccco1	none (no result: KCC2 mod, ROMK primary)
O=C(COc1cccc2ccccc12)Nc1nc2ccccc2[nH]1	WT yeast gro inh 67.0
COCCNCCCCOc1c(Cl)cc(C)cc1Br	L major viab 98 (no result: ROMK primary)
COc1cccc(-n2nnnc2SCC(=O)Nc2ccc(C(C)=O)cc2)c1	none
Cc1cccc(C(=O)NC2=NCCS2)c1	none
CCC(Oc1ccccc1)C(=O)Nc1ccccn1 (stereo not drawn)	none (no result: ROMK primary)
CCCSC(=O)N(CC)CC(=O)Nc1c(CC)cccc1CC	none
COC(=O)c1c(O)cc(C(C)(C)C)n(-c2ccc(F)cc2)c1=O	L major viab 63
O=C(NNC(=O)c1cc(O)c(O)c(O)c1)NC1CCCCC1	Diaph inh CS 50.5, L major viab 91.7 (no result: ROMK primary)
O=C(Oc1cc(=O)oc2c1c(=O)n1c3c(cccc23)CC1)c1ccc(F)cc1	none (no result: Diaph inh CS, L major viab, Diaph act CS, ROMK primary, WT yeast gro inh)
CN1C(C(=O)NCC2CC2)CC2Cn3c(nc4cc(Cl)c(Cl)cc43)C21 (stereo not drawn)	none (no result: Diaph inh CS, L major viab, Diaph act CS, ROMK primary, WT yeast gro inh)
CN(C)S(=O)(=O)c1ccc(Cl)c(-c2nnc3n2CCCCC3)c1	none
COc1cc(/C=N/NC(=O)CN2CCCCC2)ccc1OCc1ccc(Br)cc1	L major viab 94.5 (no result: ROMK primary)
O=C(NNc1cccc(Cl)n1)Nc1ccccc1	none (no result: ROMK primary)
O=c1c(OC2OC(CO)C(O)C(O)C2OC2OC(CO)C(O)C(O)C2O)c(-c2ccc(O)cc2)oc2cc(O)cc(O)c12 (stereo not drawn)	none (no result: Diaph inh CS, L major viab, Diaph act CS, ROMK primary, WT yeast gro inh)
Cc1[nH]n(C(C)(C)C)c(=O)c1Sc1ccc(Cl)cc1	WT yeast gro inh 61
O=C(c1cc(F)c(F)cc1Cl)N1CCN(c2ccc([N+](=O)[O-])c3ncccc23)CC1	L major viab 57
COCCNC(=O)CSc1nc(-c2ccccc2)cs1	none (no result: ROMK primary, WT yeast gro inh)
CC(C)C(NC(=O)c1ccc(C(C)(C)C)cc1)C(=O)NC1=NCCS1 (stereo not drawn)	WT yeast gro inh 63 (no result: KCC2 mod)
Cc1cccc(C(=O)NN2S(=O)(=O)c3ccccc3S2(=O)=O)c1	none
Cc1ccc(C(=O)NC(=S)NNC(=O)CC#N)cc1	Diaph inh CS 57.4
CS(=O)(=O)NCCCNc1ccc(C(F)(F)F)cc1[N+](=O)[O-]	none (no result: Diaph inh CS, L major viab, Diaph act CS, WT yeast gro inh)
O=S(=O)(N/N=C\C=C\c1ccccc1)c1ccccc1	L major viab 51.1 (no result: Diaph inh CS, Diaph act CS, ROMK primary, WT yeast gro inh)
Fc1ccc(CNC(=S)Nc2cccc(Cl)c2)cc1	WT yeast gro inh 60.3
COc1ccc(OC)c(C(=O)CSc2nc3ccccc3n2CC(=O)NC(C)(C)C)c1	L major viab 61
CC1CN(Cc2ccccn2)CCC1=O (stereo not drawn)	L major viab 53.3
CC(=O)Nc1cccc(NC=C(C#N)C#N)c1	none
CC(=O)c1ccc(OCC(O)CN2CCOCC2)cc1 (stereo not drawn)	none (no result: KCC2 mod, ROMK primary)
CCOc1ccccc1NC(=S)N1CCN(c2nc(-c3ccc(F)cc3)cs2)CC1	L major viab 90
CC(C)(C)c1cc2cccnc2n1Cc1cccc(Cl)c1	none (no result: KCC2 mod, ROMK primary)
O=[n+]1c2c(n([O-])c3ccccc31)CCCC2	none
CN(C)CCn1c(=O)n(-c2cccc(Cl)c2)c(=O)c2c3c(sc21)CCCCC3	none (no result: Diaph inh CS, L major viab, Diaph act CS, ROMK primary, WT yeast gro inh)
Cc1ccc(C)n1NC(=O)c1ccc(O)cc1	none
COc1cc(C2C3=C(CC(C)(C)CC3=O)OC3=C2C(=O)CC(C)(C)C3)cc([N+](=O)[O-])c1O	none
CC1=C(OC(=O)c2ccccc2)C(C)(C)C(c2ccc(Br)cc2)OC1=O (stereo not drawn)	WT yeast gro inh 66 (no result: ROMK primary)
